# Results as given in the EternaBench riboswitch data.
# System: MS2 coat protein
# Assay: apparent Kd, MS2 coat protein; higher = weaker binding; RNA-MaP array; FMN 200 µM where present
# Summary of the method: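 Designs were transcribed by stalled E. coli RNA polymerase on Illumina sequencing-chip clusters. They were titrated with SNAP-549-labelled MS2 coat protein from 0.7 or 1.5 nM, doubling to 3 µM, in 100 mM Tris-HCl pH 7.5, 80 mM KCl, 4 mM MgCl2, BSA, DTT, yeast tRNA and Tween-20, without and then with constant ligand. The apparent Kd is the median of filtered per-cluster fits after normalisation of green signal to red-channel RNA signal and control-cluster median Fmax.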
# [1] = designed as: OFF switch for flavin mononucleotide, no ligand
# [2] = ligand present: flavin mononucleotide, designed as: OFF switch for flavin mononucleotide
# [3] = designed as: ON switch for flavin mononucleotide, no ligand
# [4] = ligand present: flavin mononucleotide, designed as: ON switch for flavin mononucleotide
Sequence,apparent Kd [1] [nM],apparent Kd [2] [nM],apparent Kd [3] [nM],apparent Kd [4] [nM]
AAUUAACAUGAGGAUCACCCAUGUGAGGAUAUGGUAUUAUUUGGACAGUUAUGAUAUACCAGAAGGCACAUAUA,63.4,108,–,–
AAUUAAUUAAUACAUGAGGAUCACCCAUGUAAUUAUUAGAUCAAGGAUAUCAGCUCGAAUAGAGCUGAGAAGGUGAUCACAUGU,–,–,475,111
AAUUAGGUCACAGGAUAUACAACAUCCAUAGCUGUAGAAGGGUGUCAAAAUAAUAUCUGACAUGAGGAUCACCCAUGUUUCCAC,–,–,15.8,12.7
AAUUAGGUCACAGGAUAUACUUCAUCCAUAGAUGUAGAAGGGUGUCAGAAUAAUUUCUUACAUGAGGAUCACCCAUGUUUCCAC,–,–,108,48.1
AAUUAUAUACAGAAGGAGUUAUUUAGAGGAUUACUAGGAUAUGUUCACAUGAGGAUCACCCAUGUCAUAUUGGGAUUUAUUAUU,18,24,–,–
AAUUCGCGAGGAUAUACAUGAGGAUCACCCAUGUGUGUACGCAUGCACUUCAUAGGUUGUAGAAGGCGUGAGAU,19.7,29.4,–,–
AAUUGACACGUAGGAUAUCGCUCUAUUUUAACACGAGAAGGACGUACAUGAGGAUCACCCAUGUUUAAUGGUGUAGAUAAGUUG,105,228,–,–
AAUUGGAACUAAGGAUAUCUGUAUUUUGUUGAAACAUGAGGAUCACCCAUGUUCAUGAAAUUAUAGGAGAAGGUAGAUCCAUAA,–,–,5,4.6
AAUUGGAUCCAGAAGGCAUGGACGACCCGUCACAUUAACAUGAGGAUCACCCAUGUAAAAAUACAUGAGGAUAUGGAUCCUAAA,–,–,41.3,7.43
AAUUGGAUGCAGAAGGCAUGGACGACUCGUCAAAUUAACAUGAGGAUCACCCAUGUCAAAAGACAUGAGGAUAUGCAUCCUAAA,–,–,189,12.6
AAUUGGAUGCAGAAGGCAUGGACGACUCGUCACAUUAACAUGAGGAUCACCCAUGUAAAAUAACAUGAGGAUAUGCAUCCUAAA,–,–,9.81,6.15
AAUUUACAGCUAGGAUAUACAUGAGGAUCACCCAUGUAAUGAUUGGAUCUUAUGAUCGUAUCAGUGUAGAAGGAGCAAAUAAGA,13.4,28.4,–,–
AAUUUACAUGAGGAUCACCCAUGUCAGGAUAUGGUUUUAUUUUUUUCUUUUCUUGAUUCCAGAAGGGACAGCUA,127,68.3,–,–
ACAAAUUAGUGAGGAUAUGCUAAAUUUAUAACAGCAGAAGGCACAAACCUCAAGACAUGAGGAUCACCCAUGUGGAAUAUAGAU,68,139,–,–
ACAAGAUCAGGAUAUACAUGAGGAUCACCCAUGUAUUUCAAAAAGGGACUUUCUUAAUGUAGAAGGGAUCUUGU,22.5,94.4,–,–
ACAAGAUCAGGAUAUACAUGAGGAUCACCCAUGUUUAUCAAAAAAGGGCUUUCUUAAUGUAGAAGGGAUCUUGU,84.5,64.1,–,–
ACAAGAUCAGGAUAUACAUGAGGAUCACCCAUGUUUAUCAAAAAGGGACUUUCUUUAUGUAGAAGGGAUCUUGU,72.8,70.1,–,–
ACAAGAUCAGGAUAUACAUGAGGAUCACCCAUGUUUAUCCAAAAGGGACUUUCUUUAUGUAGAAGGGAUCUUGU,16.8,32.3,–,–
ACAAGGCAUGUAGGAUAUCCAUUGCGUCGCGAUGGAGAAGGACAACACACAUGAGGAUCACCCAUGUGGUCACCCAUGUCGUGU,51.3,169,–,–
ACAAGGCAUGUAGGAUAUCCAUUGCGUCGCGAUGGAGAAGGGCAACACACAUGAGGAUCACCCAUGUGGUCACCCAUGUCGUGU,55.8,68.8,–,–
ACACACCCAUGAGGUCCCUCCACAUGAGGAUCACCCAUGUGCAGAAGGUACGGCACGGUGUGCGGUAAGGAUAUGUACAAGUAA,6.08,7.71,–,–
ACACAUGAGGAUCACCCAUGUACGCGCUGACAGGAGGUCUCACAGGAUAUAUGUAGUGAUGCUACAUAGAAGGGUGAUACCGCG,–,–,67.5,16.2
ACACCGUCAGGAUAUUGGAAGACACCCAGGAGGGUGCCUUUCGAGAAGGGACAUGAGGAUCACCCAUGUGCAGU,27.9,58.6,–,–
ACAGAGGCUGACAUGAGGAUCACCCAUGUUAGAUUGUUAUGUCAGGAUAUUAUCUCGCAACGAGAUAAGAAGGGACCCUCUGUG,–,–,37.5,7.98
ACAGAGGCUGACAUGAGGAUCACCCAUGUUAGAUUGUUAUGUCAGGAUAUUGUCUAGCAACUAGACAAGAAGGGACCCUCUGUG,–,–,39.2,9.69
ACAGAGUGAAGACAGGAUAUUCGCGAUGGCACAUGAGGAUCACCCAUGUUUUGAGCACAUAAACAGAAGAAGGGUUAAAACUCAG,–,–,132,13.8
ACAGGAAACACAGGAUAUGAGCGAAAUAGAGACAUGAGGAUCACCCAUGUACCGUAGAGAACCGGUCAGAAGGGUGACUCCCGU,–,–,25.4,18.9
ACAGGCUUCGAGAAGGACAUGAGGAUCACCCAUGUGCGUGUGAAGCAGCCGUGAGGCUGCAUCAUGUAGGAUAUCGGAGUCUGU,63.8,374,–,–

Sequence,apparent Kd [1] [nM],apparent Kd [2] [nM],apparent Kd [3] [nM],apparent Kd [4] [nM]
ACAGUCACAAUAACUUGUGGGCGUGAGGAUAUAUAUGGCUCGGAGCGGACAUGAGGAUCACCCAUGUAGAAGGCACGAACUAAU,6.1,8.54,–,–
ACAGUUCUGCAAGGAUAUCGUCCUAGUUUGUUUCGAGAAGGUGCUUUAGUUUAUUCCUUUUGUUUACAUGAGGAUCACCCAUGU,23.6,16.9,–,–
ACAUACAUUCGAGGAUAUCGGUGAACAAAUUAACGAGAAGGCGAAAUACUUUUUAAUCUUAUAAACAUGAGGAUCACCCAUGUA,–,–,19.9,20.7
ACAUACAUUCGAGGAUAUCGGUGAUAAAUUUUACGAGAAGGCGAUUUACGGCAUAAUGCUGUAGACAUGAGGAUCACCCAUGUA,–,–,71.5,39.2
ACAUGAGACUAAGGAUAUGGUGUACCUACAUGUGACAUGAGGAUCACCCAUGUGGUAAGUAUGACUCAGAAGGUAGAGAUAUGU,–,–,414,37.2
ACAUGAGACUUAGGAUAUGUUGUACCUACAUGUGACAUGAGGAUCACCCAUGUGGUAAGUAUGACACAGAAGGAAGAGAUAUGU,–,–,21.4,19.9
ACAUGAGAUCGAGGAUAUUUUGUACCUACAUGUGACAUGAGGAUCACCCAUGUGGUAAGUAUGAGAAAGAAGGCGAAGAUAUGU,–,–,41.4,22.1
ACAUGAGGAUCACCCAUGUAAAAUUAAGAAGGUAGAUACUUGAGGAUCACCCAUGUACAUGGGACUAAGGAUAUUAUAAUAAUU,–,–,55.7,49.1
ACAUGAGGAUCACCCAUGUAUUACAUGGUUAAGUUUAUUAACAGAAGGCGAAAUUACCACUUGGUCGAGGAUAUGUAUUCUAUU,40.3,40.7,–,–
ACAUGAGGAUCACCCAUGUAUUCAUAGGAUAUACAACAUGAGUUUCAUUCAUGUAAACAUGUAUUGUAGAAGGAUGUUACAUGU,13.6,15,–,–
ACAUGAGGAUCACCCAUGUGAGGAUCACCCAUGUUAUAUUUCAGAAGGCUCGUGUGUUUGAUGAGAGAGGAUAUGGAAUAUAGG,101,71.1,–,–
ACAUGAGGAUCACCCAUGUUAAACGAGGAUAUUUGACUGCACAUGAGGUUCACCCAUGUCCUGCCGAAGAAGGUGUGAAUAAUU,–,–,33.9,32.6
ACAUGAGGAUCACCCAUGUUAUCCGGGACUUCAAUUGUUUCUAGAAGGCUGUUUGCUUGUUAGUCAGAGGAUAUAGAAUCAAAU,10.2,10.1,–,–
ACAUGAGGAUCACCCAUGUUCACAUAGGAUAUUGAUUAUAUUGGUUUUAGAAUAGUAAUUAACCUCAAGAAGGAUGCCAGUUCU,–,–,13.3,10
ACAUGAUAUGUAGGAUAUCACAUUAAUUGUUUUAUAAUUGUAAUUUGGAUUUGAGAAGGACAUUUACAUGAGGAUCACCCAUGU,15.9,12.1,–,–
ACAUGAUCAGGAUAUACAUGAGGAUCACCCAUGUAAAUCAAAAAAAAACUUUCUUUAUGUAGAAGGGAUCUUGU,14.4,15.5,–,–
ACAUGAUCAGGAUAUACAUGAGGAUCACCCAUGUAUAUAAAAAAAAAACUUUCUUCAUGUAGAAGGGAUCUUGU,16.6,26.3,–,–
ACAUGCAAGUAGAAGGACGGAUAUUUUGAUAACGUAGGAUAUACAGAAUCAUAUCCACAUGAUAACAUGAGGAUCACCCAUGUA,11.8,12.4,–,–
ACAUUUAAUACAGGAUAUGUUAGUAUACAGUAGAUUGGUUAUUACAUAAUAACAGAAGGGUAGAACAUGAGGAUCACCCAUGUA,–,–,217,106
ACAUUUAUAUCAGGAUAUACAAUACAAUGAUUAGUAGAAGGGAUUAAUACAUGAGGAUCACCCAUGUCAUGUGUCAUAAUAACC,25.8,19.6,–,–
ACCGUUGAAGCAGGAUAUUACAGCGCCAGCGUGUAAGAAGGGCUUCAACAUGAGGAUCACCCAUGUUGGAGUACCUCAAAAGUG,5.14,31.4,–,–
ACCUAUGAGGAGGAUAUACGGUGCGAAAGGACGGUAGAAGGCUUCACAUGAGGAUCACCCAUGUCGAUAAGCGA,21.2,22.5,–,–
ACCUUACAUGAGGAUCACCCAUGUCAGGAUAUCUCGGACAGCUGAAAACCAGCCGUCCAGAGAAGGGACGAGGA,13.4,14.4,–,–
ACCUUACAUGAGGAUCACCCAUGUCAGGAUAUCUCGGACGGCUGAAAACCAACCGUCCAGAGAAGGGACGAGGA,13.1,15.2,–,–
ACCUUACAUGAGGAUCACCCAUGUUAGGAUAUCUCGCCCGCGCAAACACAGCGCAGGCAGAGAAGGGACGCGGG,31.8,32.8,–,–
ACGAAACAUGAGGAUCACCCAUGUGAGGAUAUGUAAAUACUAGACAAAUAACAGAAAAACAGAAGGCACUCAGA,24.3,22,–,–
ACGAUACAUGAGGAUCACCCAUGUUAGGAUAUACGCAUGCAUGCAUGCAUGCAUGCAAGUAGAAGGAACCAUGC,27.5,26.8,–,–
